Data: ChEMBL document CHEMBL4834405, “Structure-Based Design of High-Affinity Macrocyclic FKBP51 Inhibitors” (J Med Chem, 2021)
Each block holds one compound with its values, some of them ahead of it.

Columns and labels:
[1] = (§1) Selectivity ratio of Kd for displacement of fluorescent tracer 5-(3-(4-((1S,5S,6S)-10-(3,5-dichlorophenylsulfonyl)-2-oxo-3-(pyridin-3-ylmethyl)-3,10-diazabicyclo[4.3.1]decan-5-yl)-1H-1,2,3-triazol-1-yl)propylcarbamoyl)-2-(6-(dimethylamino)-3-(dimethyliminio)-3H-xanthen-9-yl)benzoate from recombinant full length C-terminal FLAG-tagged FKBP12.6 (unknown origin) to Kd for displacement of fluorescent tracer 5-(3-(4-((1S,5S,6S)-10-(3,5-dichlorophenylsulfonyl)-2-oxo-3-(pyridin-3-ylmethyl)-3,10-diazabicyclo[4.3.1]decan-5-yl)-1H-1,2,3-triazol-1-yl)propylcarbamoyl)-2-(6-(dimethylamino)-3-(dimethyliminio)-3H-xanthen-9-yl)benzoate from recombinant full length C-terminal FLAG-tagged FKBP51 (unknown origin)
[2] = biological target: Peptidyl-prolyl cis-trans isomerase FKBP1A (Homo sapiens, UniProt P62942); assay: (§2) Displacement of fluorescent tracer 5-(3-(4-((1S,5S,6S)-10-(3,5-dichlorophenylsulfonyl)-2-oxo-3-(pyridin-3-ylmethyl)-3,10-diazabicyclo[4.3.1]decan-5-yl)-1H-1,2,3-triazol-1-yl)propylcarbamoyl)-2-(6-(dimethylamino)-3-(dimethyliminio)-3H-xanthen-9-yl)benzoate from recombinant full length C-terminal FLAG-tagged FKBP12 (unknown origin) expressed in Escherichia coli BL21 (DE2) cells incubated for 30 mins by fluorescence polarisation competition binding assay
In short: (§3)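 Competitive FP in 150 mM NaCl, 20 mM HEPES pH 8.0, 0.002% Triton X-100. Ligand 1:1 serially diluted in DMSO and premixed with fluorescent tracer, tracer working solution 11.9 nM (FKBP12.6, 51FK1, 52FK1) or 5.95 nM (FKBP12) before final 10-fold dilution into protein. 30 min at room temperature, read at ex/em 535/590 nm. Weighted SD from at least two independent runs.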

[3] = biological target: T1, Peptidyl-prolyl cis-trans isomerase FKBP4 (Homo sapiens, UniProt Q02790); assay: as §2, with “FKBP52” for “FKBP12”, “(DE3)” for “(DE2)”; in short: as §3
T1 sequence (Q02790 whole entry): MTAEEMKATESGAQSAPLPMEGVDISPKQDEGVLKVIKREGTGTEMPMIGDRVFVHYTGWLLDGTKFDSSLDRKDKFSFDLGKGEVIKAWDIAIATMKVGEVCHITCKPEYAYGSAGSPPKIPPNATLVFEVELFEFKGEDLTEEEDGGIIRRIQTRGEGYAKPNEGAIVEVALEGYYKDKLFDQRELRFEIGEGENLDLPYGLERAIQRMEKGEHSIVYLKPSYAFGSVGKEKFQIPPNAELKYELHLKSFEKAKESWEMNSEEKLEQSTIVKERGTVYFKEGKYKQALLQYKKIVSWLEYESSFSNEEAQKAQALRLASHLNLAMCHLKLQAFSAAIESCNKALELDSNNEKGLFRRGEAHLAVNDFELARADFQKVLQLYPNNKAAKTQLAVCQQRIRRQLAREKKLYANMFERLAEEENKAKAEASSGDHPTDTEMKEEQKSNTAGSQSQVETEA

[4] = as §1, with “FKBP52” for “FKBP12.6”
[5] = as §1, with “FJBP12” for “FKBP12.6 (unknown origin)”
[6] = biological target: T2, Peptidyl-prolyl cis-trans isomerase FKBP5 (Homo sapiens, UniProt Q13451); assay: as §2, with “FKBP51” for “FKBP12”, “(DE3)” for “(DE2)”
T2 sequence (Q13451 whole entry): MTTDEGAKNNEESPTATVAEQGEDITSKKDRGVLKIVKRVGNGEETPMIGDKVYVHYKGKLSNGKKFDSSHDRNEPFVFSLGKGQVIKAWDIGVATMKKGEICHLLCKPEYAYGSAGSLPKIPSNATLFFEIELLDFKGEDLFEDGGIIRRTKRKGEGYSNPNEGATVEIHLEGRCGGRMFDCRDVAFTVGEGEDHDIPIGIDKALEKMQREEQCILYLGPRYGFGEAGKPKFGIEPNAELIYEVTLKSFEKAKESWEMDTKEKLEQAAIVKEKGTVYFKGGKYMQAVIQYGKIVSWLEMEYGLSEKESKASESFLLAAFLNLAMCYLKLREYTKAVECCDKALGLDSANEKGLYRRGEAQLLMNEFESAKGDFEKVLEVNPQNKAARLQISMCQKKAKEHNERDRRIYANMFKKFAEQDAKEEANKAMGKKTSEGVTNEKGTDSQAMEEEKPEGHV

[7] = biological target: Peptidyl-prolyl cis-trans isomerase FKBP1B (Homo sapiens, UniProt P68106); assay: as §2, with “FKBP12.6” for “FKBP12”, “(DE3)” for “(DE2)”, “competition” for “competition binding”; in short: as §3
Sequence of Peptidyl-prolyl cis-trans isomerase FKBP1B (P68106 whole entry): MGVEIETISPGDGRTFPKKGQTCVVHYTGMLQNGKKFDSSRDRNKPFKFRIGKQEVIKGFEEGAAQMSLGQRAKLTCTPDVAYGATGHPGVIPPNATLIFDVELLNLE

Sequence of Peptidyl-prolyl cis-trans isomerase FKBP1A (P62942 whole entry): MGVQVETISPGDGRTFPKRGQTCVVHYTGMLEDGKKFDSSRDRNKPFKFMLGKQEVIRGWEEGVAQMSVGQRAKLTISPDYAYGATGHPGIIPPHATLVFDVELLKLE

SMILES: COc1ccc(CC[C@H]2OC(=O)[C@@H]3CCCCN3C(=O)[C@@H](C3CCCCC3)c3cc(OC)c(OC)c(c3)OCCCOC/C=C\COc3cccc2c3)cc1OC
Selectivity ratio [1]: 2.3 | Kd [2]: 494 nM | Kd [3]: > 10000 nM | Selectivity ratio [4]: > 69 | Selectivity ratio [5]: 3.4 | Kd [6]: 144 nM | Kd [7]: 352 nM

SMILES: COc1ccc(CC[C@H]2OC(=O)[C@@H]3CCCCN3C(=O)[C@@H](C3CCCCC3)c3cc(OC)c(OC)c(c3)OCCCOc3cccc2c3)cc1OC
Selectivity ratio [1]: 1.3 | Kd [2]: 295 nM | Kd [3]: 13200 nM | Selectivity ratio [4]: > 188 | Selectivity ratio [5]: 4.2 | Kd [6]: 70 nM | Kd [7]: 94 nM

SMILES: COc1ccc(CC[C@H]2OC(=O)[C@@H]3CCCCN3C(=O)[C@@H](C3CCCCC3)c3cc(OC)c(c(OC)c3)OC/C=C\COc3cccc2c3)cc1OC
Selectivity ratio [1]: 9.8 | Kd [2]: 815 nM | Kd [3]: > 10000 nM | Selectivity ratio [4]: > 149 | Selectivity ratio [5]: 12.2 | Kd [6]: 67 nM | Kd [7]: 658 nM

SMILES: COc1ccc(CC[C@H]2OC(=O)[C@@H]3CCCCN3C(=O)[C@@H](C3CCCCC3)c3cc(OC)c(OC)c(c3)OCCCOCCCCOc3cccc2c3)cc1OC
Selectivity ratio [1]: 2.2 | Kd [2]: 354 nM | Kd [3]: > 10000 nM | Selectivity ratio [4]: > 97 | Selectivity ratio [5]: 3.4 | Kd [6]: 103 nM | Kd [7]: 227 nM

SMILES: COc1cccc([C@@H](CCc2ccc(OC)c(OC)c2)OC(=O)[C@@H]2CCCCN2C(=O)[C@H](c2cc(OC)c(OC)c(OC)c2)C2CCCCC2)c1
Kd [2]: 263 nM | Kd [3]: > 10000 nM | Kd [6]: 83 nM | Kd [7]: 203 nM

SMILES: COc1ccc(CC[C@H]2OC(=O)[C@@H]3CCCCN3C(=O)[C@@H](C3CCCCC3)c3cc(OC)c(c(OC)c3)OCC(O)C(O)COc3cccc2c3)cc1OC (mixture of isomers)
Selectivity ratio [1]: 7 | Kd [2]: 79 nM | Kd [3]: 795 nM | Selectivity ratio [4]: 66.2 | Selectivity ratio [5]: 6.5 | Kd [6]: 12 nM | Kd [7]: 85 nM

SMILES: COc1ccc(CC[C@H]2OC(=O)[C@@H]3CCCCN3C(=O)[C@@H](C3CCCCC3)c3cc(OC)c(c(OC)c3)OCC/C=C/COc3cccc2c3)cc1OC
Selectivity ratio [1]: 7.2 | Kd [2]: 1010 nM | Kd [3]: > 10000 nM | Selectivity ratio [4]: > 67 | Selectivity ratio [5]: 6.8 | Kd [6]: 149 nM | Kd [7]: 1080 nM

SMILES: COc1ccc(CC[C@H]2OC(=O)[C@@H]3CCCCN3C(=O)[C@@H](C3CCCCC3)c3cc(OC)c(OC)c(c3)OCCOc3cccc2c3)cc1OC
Selectivity ratio [1]: 1.5 | Kd [2]: 247 nM | Kd [3]: 9090 nM | Selectivity ratio [4]: > 165 | Selectivity ratio [5]: 4.5 | Kd [6]: 55 nM | Kd [7]: 82 nM

SMILES: COc1ccc(CC[C@H]2OC(=O)[C@@H]3CCCCN3C(=O)[C@@H](C3CCCCC3)c3cc(OC)c(c(OC)c3)OCCOCCCCOc3cccc2c3)cc1OC
Selectivity ratio [1]: 3.1 | Kd [2]: 1110 nM | Kd [3]: > 10000 nM | Selectivity ratio [4]: > 72 | Selectivity ratio [5]: 8 | Kd [6]: 138 nM | Kd [7]: 429 nM

SMILES: COc1ccc(CC[C@H]2OC(=O)[C@@H]3CCCCN3C(=O)[C@@H](C3CCCCC3)c3cc(OC)c(OC)c(c3)OCC/C=C/COc3cccc2c3)cc1OC
Selectivity ratio [1]: 6.3 | Kd [2]: 588 nM | Kd [3]: > 10000 nM | Selectivity ratio [4]: > 89 | Selectivity ratio [5]: 5.2 | Kd [6]: 113 nM | Kd [7]: 709 nM

SMILES: COc1ccc(CC[C@H]2OC(=O)[C@@H]3CCCCN3C(=O)[C@@H](C3CCCCC3)c3cc(OC)c(c(OC)c3)OCCOC/C=C\COc3cccc2c3)cc1OC
Kd [2]: 798 nM | Kd [3]: > 10000 nM | Kd [7]: 344 nM

The remaining lines, values ahead:

Selectivity ratio [1]: 4.3 | Kd [2]: 584 nM | Kd [3]: > 10000 nM | Selectivity ratio [4]: > 112 | Selectivity ratio [5]: 6.6 | Kd [6]: 89 nM | Kd [7]: 383 nM
SMILES: COc1ccc(CC[C@H]2OC(=O)[C@@H]3CCCCN3C(=O)[C@@H](C3CCCCC3)c3cc(OC)c(c(OC)c3)OCCCCOc3cccc2c3)cc1OC

Selectivity ratio [1]: 1.7 | Kd [2]: 192 nM | Kd [3]: > 10000 nM | Selectivity ratio [4]: > 161 | Selectivity ratio [5]: 3.1 | Kd [6]: 62 nM | Kd [7]: 105 nM
SMILES: COc1ccc(CC[C@H]2OC(=O)[C@@H]3CCCCN3C(=O)[C@@H](C3CCCCC3)c3cc(OC)c(OC)c(c3)OCCOC/C=C/COc3cccc2c3)cc1OC

Selectivity ratio [1]: 3.3 | Kd [2]: 532 nM | Kd [3]: > 10000 nM | Selectivity ratio [4]: > 147 | Selectivity ratio [5]: 7.8 | Kd [6]: 68 nM | Kd [7]: 227 nM
SMILES: COc1ccc(CC[C@H]2OC(=O)[C@@H]3CCCCN3C(=O)[C@@H](C3CCCCC3)c3cc(OC)c(c(OC)c3)OCCOc3cccc2c3)cc1OC

Kd [2]: 1010 nM | Kd [3]: > 10000 nM | Kd [7]: 715 nM
SMILES: COc1ccc(CC[C@H]2OC(=O)[C@@H]3CCCCN3C(=O)[C@@H](C3CCCCC3)c3cc(OC)c(c(OC)c3)OCCOC/C=C/COc3cccc2c3)cc1OC

Selectivity ratio [1]: 3.4 | Kd [2]: 86 nM | Kd [3]: 4670 nM | Selectivity ratio [4]: 425 | Selectivity ratio [5]: 7.8 | Kd [6]: 11 nM | Kd [7]: 38 nM
SMILES: COc1ccc(CC[C@H]2OC(=O)[C@@H]3CCCCN3C(=O)[C@@H](C3CCCCC3)c3cc(OC)c(c(OC)c3)OCCC(=O)COc3cccc2c3)cc1OC

Selectivity ratio [1]: 1.1 | Kd [2]: 44 nM | Kd [3]: 3850 nM | Selectivity ratio [4]: 227 | Selectivity ratio [5]: 2.6 | Kd [6]: 17 nM | Kd [7]: 19 nM
SMILES: COc1ccc(CC[C@H]2OC(=O)[C@@H]3CCCCN3C(=O)[C@@H](C3CCCCC3)c3cc(OC)c(OC)c(c3)OC[C@H](O)[C@@H](O)COc3cccc2c3)cc1OC

Selectivity ratio [1]: 6.8 | Kd [2]: 768 nM | Kd [3]: > 10000 nM | Selectivity ratio [4]: > 112 | Selectivity ratio [5]: 8.6 | Kd [6]: 89 nM | Kd [7]: 606 nM
SMILES: COc1ccc(CC[C@H]2OC(=O)[C@@H]3CCCCN3C(=O)[C@@H](C3CCCCC3)c3cc(OC)c(c(OC)c3)OC/C=C/COc3cccc2c3)cc1OC

Selectivity ratio [1]: 7.1 | Kd [2]: 1490 nM | Kd [3]: > 10000 nM | Selectivity ratio [4]: > 84 | Selectivity ratio [5]: 12.5 | Kd [6]: 119 nM | Kd [7]: 849 nM
SMILES: COc1ccc(CC[C@H]2OC(=O)[C@@H]3CCCCN3C(=O)[C@@H](C3CCCCC3)c3cc(OC)c(c(OC)c3)OCCCCCOc3cccc2c3)cc1OC

Selectivity ratio [1]: 1.5 | Kd [2]: 66 nM | Kd [3]: 4100 nM | Selectivity ratio [4]: 146 | Selectivity ratio [5]: 2.4 | Kd [6]: 28 nM | Kd [7]: 43 nM
SMILES: COc1ccc(CC[C@H]2OC(=O)[C@@H]3CCCCN3C(=O)[C@@H](C3CCCCC3)c3cc(OC)c(OC)c(c3)OCCCC(=O)COc3cccc2c3)cc1OC

Selectivity ratio [1]: 1.9 | Kd [2]: 62 nM | Kd [3]: 3880 nM | Selectivity ratio [4]: 138 | Selectivity ratio [5]: 2.2 | Kd [6]: 28 nM | Kd [7]: 53 nM
SMILES: COc1ccc(CC[C@H]2OC(=O)[C@@H]3CCCCN3C(=O)[C@@H](C3CCCCC3)c3cc(OC)c(OC)c(c3)OCCOCC(=O)CCOc3cccc2c3)cc1OC
